For 30 compounds, IC50 and inhibition results are on record in ChEMBL document CHEMBL3259759, “Discovery of novel bacterial elongation condensing enzyme inhibitors by virtual screening” (Bioorg Med Chem Lett, 2014).

Each structure is given as a SMILES string.

Test system in the first test: not listed separately
Briefly: Inhibition of Escherichia coli FabB by radiochemical assay. In outline:
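Radiochemical condensing-enzyme assay with E. coli FabB, run as described earlier except that myristoyl-ACP was replaced by lauryl-ACP. The lauryl-ACP was made with Vibrio harveyi acyl-ACP synthetase. Compounds were first screened at a single final concentration of 200 μM, and selected compounds then went to dose-response testing to derive IC50.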
In turn, `O=c1sc2ccc(Cl)cc2n1CN1CCCC1c1cccc(Br)c1` (racemic) returned an IC50 of 303 µM.
Same read-out and setting: the result for `COc1cccc(C2CCCN2Cn2c(=O)oc3ccc(Cl)cc32)c1` (racemic) reads 305 µM; that for `CN(Cc1ccccc1)Cn1c(=O)oc2ccccc21`, 235 µM.
Same read-out and setting: the result for `O=c1oc2ccc(Cl)cc2n1CN1CCCC2(CCOCC2)C1` reads 335 µM; that for `O=c1oc2ccc(Cl)cc2n1CN1CCCC1c1cccc(Br)c1` (racemic), 260 µM.
The same measure, in the same setting: to `O=c1oc2ccc(Cl)cc2n1CN(CC1CCOC1)C1CC1` (racemic) belongs 350 µM.
The compound `O=c1oc2cc(Cl)ccc2n1CN(CC1CCOC1)C1CC1` (racemic) came in with an IC50 of 800 µM.
The same measure, in the same setting: to `N#Cc1ccc2oc(=O)n(CN3CCCC3c3cccc(Br)c3)c2c1` (racemic) belongs 253 µM; to `O=c1oc2cc(Br)ccc2n1CN1CCC2(CC1)OCCO2`, 600 µM; to `O=c1oc2ccc(Cl)cc2n1CN1CCCCC1c1ccccc1` (racemic), 415 µM.

Test system in a further test: not listed separately
Briefly: Inhibition of Staphylococcus aureus FabF by radiochemical assay.
In turn, `CN(Cc1ccccc1)Cn1c(=O)oc2ccccc21` registered an IC50 of 387 µM.

In the next test the test system is Escherichia coli. The test is described as follows: Inhibition of Escherichia coli FabB at 200 uM by radiochemical assay. An outline of the steps:
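Radiochemical condensing-enzyme assay with FabB, run per an earlier method except that lauryl-ACP replaced myristoyl-ACP. The lauryl-ACP was made with Vibrio harveyi acyl-ACP synthetase. Compounds were tested at a single final concentration of 200 μM, and inhibition is given as percent.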
`O=c1sc2ccc(Cl)cc2n1CN1CCCC1c1cccc(Br)c1` (racemic) yielded an inhibition of 36.1%.
Same read-out and setting: to `CC(CN(C)Cn1c(=O)oc2cc(Cl)ccc21)N1CCOCC1` (racemic) belongs 24.3%.
Same read-out and setting: to `O=c1oc2ccc(Cl)cc2n1CN1CCC1c1ccccc1` (racemic) belongs 31.9%.
Still for that read-out and setting: to `O=c1oc2cc(Cl)ccc2n1CN(Cc1ccc(F)cc1)C1CC1` belongs 32.1%; to `CN(Cc1cccc(O)c1)Cn1c(=O)oc2ccc(Cl)cc21`, 41.4%; to `CN(CC1CCOCC1)Cn1c(=O)oc2cc(Cl)ccc21`, 31.7%.
`COc1cccc(C2CCCN2Cn2c(=O)oc3ccc(Cl)cc32)c1` (racemic) came in with an inhibition of 37.1%.
Still for that read-out and setting: to `CN(Cc1ccccc1)Cn1c(=O)oc2ccccc21` belongs 33.5%; to `O=c1oc2cc(Cl)ccc2n1CN1CCCC2(CCOCC2)C1`, 38.8%; to `Cc1ccc2oc(=O)n(CN(CC3CCOC3)C3CC3)c2c1` (racemic), 40.1%.
Same read-out and setting: the result for `O=c1oc2cc(Cl)ccc2n1CN1CCCCC1c1ccccc1` (racemic) reads 38%; that for `O=c1oc2ccc(Cl)cc2n1CN1CCCC2(CCOCC2)C1`, 37.7%; that for `O=c1oc2cc(Cl)ccc2n1CN(Cc1cccnc1)C1CC1`, 23.6%.
Still for that read-out and setting: to `O=c1oc2ccc(Cl)cc2n1CN1CCCC1c1cccc(Br)c1` (racemic) belongs 55.4%.
Consider `COc1cccc(CN(Cn2c(=O)oc3cc(Cl)ccc32)C2CC2)c1`, for which the inhibition amounted to 28.3%.
Still for that read-out and setting: to `O=c1oc2ccccc2n1CN1CCCC1` belongs 24%; to `CN(CC1CCCC1)Cn1c(=O)oc2ccc(Cl)cc21`, 17.7%; to `O=c1oc2ccccc2n1CN(Cc1ccc(F)cc1)C1CC1`, 5%.
On to `COc1cccc(C2CCCN2Cn2c(=O)oc3cc(Cl)ccc32)c1` (racemic), for which the inhibition turned out to be 36.4%.
Same read-out and setting: to `O=c1oc2cc(Br)ccc2n1CN(CC1CCCC1)C1CC1` belongs 17.7%; to `O=c1oc2ccc(Cl)cc2n1CN(CC1CCOC1)C1CC1` (racemic), 36.7%.
On the same count and under the same terms, to `O=c1oc2cc(Cl)ccc2n1CN(CC1CCOC1)C1CC1` (racemic) belongs 24.1%; to `N#Cc1ccc2oc(=O)n(CN3CCCC3c3cccc(Br)c3)c2c1` (racemic), 42.1%.
On the same count and under the same terms, to `CN1CCC(CN(C)Cn2c(=O)oc3cc(Cl)ccc32)C1` (racemic) belongs 23.8%; to `CN(CCN1CCCC1)Cn1c(=O)oc2cc(Cl)ccc21`, 26.4%; to `O=c1oc2cc(Cl)ccc2n1CN(Cc1ccccn1)C1CC1`, 30%.
In turn, `O=c1oc2cc(Br)ccc2n1CN1CCC2(CC1)OCCO2` yielded an inhibition of 32.7%.
The same measure, in the same setting: to `CN(Cc1ccsc1)Cn1c(=O)oc2ccccc21` belongs 30%.
Turning to `O=c1oc2ccccc2n1CN(Cc1ccsc1)C1CC1`, the inhibition worked out at 37.8%.
Same read-out and setting: to `O=c1oc2ccc(Cl)cc2n1CN1CCCCC1c1ccccc1` (racemic) belongs 30.4%.

A word on the IC50: it is the point on the concentration scale where inhibition reaches its midpoint. By inhibition is commonly meant the share of the control response that was lost under treatment.
